RGS4 pot: potentiators or activators of RGS4 | HEK293 M3R/inducible RGS4, carbachol calcium flux Fluo4; active compounds read low | B-score at 10 µM | 310,000 compounds, 0.92% hits | AID 463111;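 active = B-score of the integrated calcium signal more than 4 SD below the library mean, with starting fluorescence not abnormally high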;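 also: negative B-score means reduced calcium response which marks RGS4 activation or potentiation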
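Detection: kinetic calcium fluorescence imaging with Fluo4-AM dye, 2 µM / Material: HEK293 cells with stable M3R and inducible RGS4 / Schedule: recording 10 s baseline at 1 Hz, 100 s post-agonist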
MrgX1 antag: blocks BAM8-22 activation of human MrgX1 receptor; B-score at 10 µM; AID 588676; 310,000 compounds, 1.3% hits; Q96LB2; MRGX1-HEK293 calcium flux, Fluo-4, BAM8-22 antagonism; active compounds read low;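 active = calcium-response B-score plate-corrected more than 3 library SD below zero, starting fluorescence within 5 deviations, no agonist response on first addition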;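 also: peak minus trough fluorescence over baseline after final BAM8-22 challenge near maximal dose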
Target sequence (Q96LB2 whole entry, looked up): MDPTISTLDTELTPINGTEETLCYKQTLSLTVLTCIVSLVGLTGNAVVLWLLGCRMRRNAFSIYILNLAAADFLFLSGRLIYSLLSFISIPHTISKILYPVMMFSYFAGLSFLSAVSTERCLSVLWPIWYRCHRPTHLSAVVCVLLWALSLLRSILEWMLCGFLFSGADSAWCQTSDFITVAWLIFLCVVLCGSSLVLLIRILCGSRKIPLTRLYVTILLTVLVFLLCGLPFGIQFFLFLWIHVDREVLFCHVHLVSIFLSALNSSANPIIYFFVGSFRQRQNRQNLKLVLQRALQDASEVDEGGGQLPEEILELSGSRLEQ
MrgX1 allo act: allosterically activates human MrgX1 receptor signaling; Q96LB2; B-score at 10 µM; AID 588675; 310,000 compounds, 0.63% hits; MrgX1-HEK293, Fluo-4 calcium flux, FDSS; active compounds read high;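 active = plate-corrected calcium response at least 3 library SD above typical, normal starting fluorescence, not activating the receptor alone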;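 also: compound read alongside a low EC10 to EC30 dose of BAM8-22 agonist; peak minus trough fluorescence over baseline measured at the second addition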
RGS4 block: inhibitors of human RGS4; AID 463165; 310,000 compounds, 0.45% hits; B-score at 10 µM; HEK293 M3R/RGS4 inducible, Fluo-4 calcium flux; active compounds read high; triggered by carbachol at its EC20;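 active = B-score, a plate-corrected calcium signal, over three deviations above library mean, with baseline fluorescence within five deviations of library mean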;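 also: RGS4 expression induced by doxycycline in cells with stable M3 receptor; B-score is computed from the integrated fluorescence ratio over baseline after carbachol; higher B-score means a larger calcium signal and so more RGS4 inhibition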
Target sequence (P49798 whole entry, looked up): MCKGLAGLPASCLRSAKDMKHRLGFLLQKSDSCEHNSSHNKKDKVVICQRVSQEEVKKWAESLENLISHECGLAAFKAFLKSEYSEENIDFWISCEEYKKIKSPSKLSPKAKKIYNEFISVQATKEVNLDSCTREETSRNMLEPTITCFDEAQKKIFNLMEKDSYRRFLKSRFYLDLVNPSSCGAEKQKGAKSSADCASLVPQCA
MrgX1 ag: human MrgX1 receptor agonism, primary screen | AID 588627 | Q96LB2 | 310,000 compounds, 0.44% hits | MrgX1-HEK293 cells, Fluo-4 calcium fluorescence, agonist mode; active compounds read high | B-score at 10 µM;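 active = calcium response B-score plate-corrected fluorescence ratio at least 3 library SD, with starting fluorescence B-score inside 5 SD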
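Material: HEK293 cells stably expressing human MrgX1 receptor | Quantity: 15,000 cells per well | Times: Cells plated overnight, dye loaded 0.5 h 37 °C, 0.5 h room temperature | Measured by: Kinetic Fluo-4 NW fluorescence of intracellular calcium | Control set: Positive and negative controls per plate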
MrgX1 ag confirm: confirmation of human MrgX1 receptor agonists | shares compounds with MrgX1 ag | MrgX1-HEK293, Fluo-4 calcium fluorescence, FDSS | activation, % at 10 µM | 600 compounds, 78% hits;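 active = calcium signal rise, corrected for plate position, at least 3 library SD high, with starting brightness within 5 such deviations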
HEK293 Ca flux: counter-screen for MrgX1 antagonists: effect in parental HEK293 cells; shares compounds with MrgX1 antag; Fluo-4 calcium fluorescence, FDSS; fluorescence ratio F(max-min)/F0 at 10 µM; 4,000 compounds, 2% hits; AID 624111;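 active = duplicate-averaged calcium fluorescence ratio at least three times the standard deviation of buffer wells, a nonspecific response in parental cells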
HEK293 Ca counter: MrgX1 allosteric activator counter-screen hit in parental HEK293 cells; shares compounds with MrgX1 antag; parental HEK293 calcium flux, Fluo-4 fluorescence ratio; active compounds read high; fluorescence ratio F(max-min)/F0 at 10 µM; 4,000 compounds, 0.4% hits; AID 624114;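 active = calcium fluorescence ratio, averaged over duplicates, at least 3 SD of the buffer-well ratio, meaning a nonspecific response in receptor-free cells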;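 also: untransfected parental HEK293 lacking MrgX1 used as counterscreen for MrgX1 allosteric activators; fluorescence change taken during the second addition on a kinetic imager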
HEK293 Ca cntr2: activity in parental HEK293 cells lacking MrgX1 receptor | shares compounds with MrgX1 antag | Fluo-4 calcium fluorescence (FDSS); active compounds read high | fluorescence ratio F(max-min)/F0 at 10 µM | 4,000 compounds, 8.7% hits;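 active = calcium fluorescence ratio at least three times the spread of buffer wells, meaning a non-specific response in parental cells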
* marks the source's active call; other numbers are inactive results; i = inactive; . = not tested or not shown. Hits are enriched below; roughly 3.5% of the tested compounds scored in any of these assays.

SMILES	RGS4 pot	MrgX1 antag	MrgX1 allo act	RGS4 block	MrgX1 ag	MrgX1 ag confirm	HEK293 Ca flux	HEK293 Ca counter	HEK293 Ca cntr2
COc1ccc(N=Cc2sc(O)c3ccccc23)cc1	i	i	i	i	44.4*	i	0.575*	i	121*
CCOC(=O)CSc1nc2ccccc2c(=O)n1CC	i	i	i	i	i	.	.	.	.
CC1=CC(C)(C)N2C(=O)C3(C(C#N)=C(N)OC4=C3C(=O)CCC4)c3c(C)c(C)cc1c32 (stereo unspecified)	i	i	i	i	i	.	.	.	.
CCOC(=O)c1cnc2c(OC)cccc2c1N1CC(C)CC(C)C1 (stereo unspecified)	i	i	i	i	28*	i	i	i	i
O=C(OCc1cc2ccccc2[nH]c1=O)c1cccs1	i	i	i	i	38.2*	i	i	i	i
COc1ccc(-c2cn(CCO)c(-c3ccncc3)n2)cc1	.	i	i	.	i	.	.	.	.
COc1ccc2c(=O)c3ccccc3oc2c1	i	i	i	i	i	.	.	.	.
COc1cc(/C=C2\SC(=S)N(NS(=O)(=O)c3ccccc3)C2=O)ccc1O	i	i	i	i	87.1*	375.0%*	i	i	99.1*
O=C(CCc1ccccc1)NNC(=S)NC(=O)c1ccc(Cl)cc1	i	i	i	i	141*	695.6%*	i	i	126*
CCCc1nc2ccccc2c(=O)n1/N=C/c1c(C)[nH]n(-c2ccc(C)cc2)c1=O	i	i	i	i	78.3*	319.9%*	i	i	91.1*
CN(Cc1ccccc1)C(=O)CCC1CCN(C(=O)CCC(F)(F)F)CC1	i	i	i	i	i	.	.	.	.
CCN(CC)S(=O)(=O)c1ccc(NC(=O)C2CCCN(C(=O)c3ccc(Cl)cc3)C2)cc1 (stereo unspecified)	i	i	i	i	i	.	.	.	.
Cc1nc(S/C(=C/c2ccc(OCc3ccc(C(=O)O)cc3)cc2)C(=O)O)n[nH]1	i	i	i	i	i	.	.	.	.
CSCCC(NC(=O)COc1ccccc1)C(=O)N(C)CC(=O)Nc1c(C)cccc1C (stereo unspecified)	i	i	i	i	i	.	.	.	.
CC(=O)c1c(O)c(C)c(-c2ccccc2)n(-c2ccccc2)c1=O	i	i	i	i	i	.	.	.	.
CCS(=O)(=O)c1nnnn1-c1ccccc1S(C)(=O)=O	i	i	i	i	27*	104.8%*	i	i	i
CN1CCN(C(=O)CSc2nc(-c3ccncc3)ccc2C#N)CC1	i	i	i	i	34.5*	158.3%*	i	i	i
COc1ccc(NC(=S)N(CCN2CCOCC2)C2CCN(C(C)=O)CC2)cc1Cl	i	i	i	i	69.3*	i	i	i	i
CCOC(=O)c1c(NC(=O)CC2SC(N)=NC2=O)sc2c1CCC(C)C2 (stereo unspecified)	i	i	i	i	i	.	.	.	.
Cc1c(C(=O)N/N=C/c2ccccn2)nnn1-c1nonc1N	i	i	i	i	i	.	.	.	.
CCN(Cc1ccc(NC(C)=O)cc1)CC1CCCN(CCc2cccc(F)c2)C1 (stereo unspecified)	i	i	i	i	i	.	.	.	.
O=C(CCl)N(c1ccc(Cl)cc1)c1c[nH]c2ccccc12	i	i	i	i	29.8*	145.7%*	i	i	i
CCOc1ccc(-c2c(C(=O)N/N=C/c3ccc(O)cc3)nnn2-c2nonc2N)cc1	i	i	i	i	i	.	.	.	.
CCCCC(=O)NC(=S)Nc1cccc(C(=O)O)c1	i	i	i	i	31.9*	i	i	i	i
CCNC(=O)NC(=O)C(C)OC(=O)Cc1coc2cc3c(cc12)CCC3 (stereo unspecified)	i	i	i	i	i	.	.	.	.
SMILES	RGS4 pot	MrgX1 antag	MrgX1 allo act	RGS4 block	MrgX1 ag	MrgX1 ag confirm	HEK293 Ca flux	HEK293 Ca counter	HEK293 Ca cntr2
CC(=O)Nc1ccc2nc(NC(=O)C(Cl)(Cl)Cl)sc2c1	i	i	i	i	28.9*	162.0%*	i	i	i
COc1ccc(C2=Nn3c(nnc3-c3ccccn3)SC2)cc1OC	i	i	i	i	i	.	.	.	.
COc1ccnc(CSC(N)=Nc2ccc(F)cc2)c1	i	i	i	i	75.1*	383.3%*	i	i	75.4*
Cc1ccc(C(=O)NNC(=S)NC(=O)c2ccc(Cl)cc2)cc1	i	i	i	i	132*	746.6%*	i	i	138*
O=C(c1ccc([N+](=O)[O-])o1)N1CCN(c2nc3c(F)cc(F)cc3s2)CC1	i	i	i	i	i	.	.	.	.
Cc1cc(Nc2ccc(Cl)cc2)nc(N)n1	i	i	i	i	34.7*	206.8%*	i	i	i
CC1(C)CSC(=NCc2ccccc2)N1C(=O)c1cccc([N+](=O)[O-])c1	i	i	i	i	84*	504.9%*	i	i	103*
CCCCOc1ccc(CSC(=N)N)cc1Cl	i	i	i	i	35.1*	164.1%*	i	i	i
Cc1cc(NC(=O)CCC(=O)N(CC(=O)NC2CCCC2)c2cccc(F)c2)no1	i	i	i	i	i	.	.	.	.
Cc1ccc(OCC(=O)NNC(=S)NC(=O)C(C)(C)C)c(Br)c1	i	i	i	i	65.6*	507.6%*	i	i	97.3*
COc1cc(/C=C2\SC(=S)N(NS(=O)(=O)c3ccc(C)cc3)C2=O)ccc1O	-7.73*	i	i	i	116*	554.7%*	0.384*	i	149*
CN(C)c1ccc(/C=C(\Cl)c2nc3ccccc3s2)cc1	.	i	i	.	i	.	.	.	.
COC(=O)N1[C@H](C)C=C[C@]1(Cc1ccccc1)C(=O)NCCCNc1ncc(C(F)(F)F)cc1Cl	i	i	i	i	i	.	.	.	.
OCCn1nc(-c2ccccc2)cc1-c1ccccc1	i	i	i	i	31.6*	i	i	i	i
COc1ccccc1N=C1NC(=O)/C(=C/c2ccc(N(C)C)cc2)S1	i	i	i	i	65.4*	i	0.217*	i	128*
CN(C)/C=C/C(=O)c1ccc(N2CCN(c3ncc(C(F)(F)F)cc3Cl)CC2)cc1	i	i	i	i	i	.	.	.	.
C=CCn1c2ccccc2n2nc(C)c(=O)nc12	i	i	i	i	i	.	.	.	.
Cn1c(SCC(=O)NCc2ccco2)nnc1C1CCCC1	i	i	i	i	i	.	.	.	.
CCOC(=O)c1c(NC(=O)CN2C(=O)C(=O)N(CC(C)C)C2=O)sc(C)c1CC	i	i	i	i	i	.	.	.	.
